Measured values published in publication PMC5060091 (ChemMedChem, 2016).
Several values for one entry are separate records, joined by “and”; a condition that tells them apart may be missing. Equal entries are not always repeated. Where two headings read alike, the source gives them in different places.

Tests used:
[1] = system: Aspergillus flavus ATCC MYA-3631; assay: MIC, broth dilution, strain K; assay type: cell-based; settings: Aspergillus flavus
[2] = system: C. albicans ATCC 64124 (strain B); assay: Time-kill assay; assay type: cell-based, Candida albicans
C. albicans ATCC 64124 = assay: MIC, broth dilution, strain B; assay type: cell-based, Candida albicans; settings: Candida albicans
Summary of the method: (§1)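 Broth dilution MIC assay on the Candida panel: C. albicans strains A–G, C. glabrata (H), C. krusei (I) and C. parapsilosis (J). Test compounds were delivered in DMSO, with DMSO kept below 1% in the assay. The MIC is reported in µg/mL, with µM in parentheses. Reference antifungals (a polyene and four azoles) were run alongside.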

[3] = system: C. albicans ATCC 90819(R); assay: MIC, broth dilution, strain D; assay type: cell-based, Candida albicans; settings: Candida albicans
Summary of the method: as §1

[4] = system: C. albicans ATCC MYA-1237(R); assay: MIC, broth dilution, strain F; assay type: cell-based, Candida albicans; settings: Candida albicans
Summary of the method: as §1

[5] = system: Aspergillus terreus ATCC MYA-3633; assay: MIC, broth dilution, strain M; assay type: cell-based; settings: Aspergillus terreus
[6] = system: C. albicans ATCC MYA-2310(S); assay: MIC, broth dilution, strain E; assay type: cell-based, Candida albicans; settings: Candida albicans
Summary of the method: as §1

[7] = system: C. albicans ATCC MYA-2876(S); assay: MIC, broth dilution, strain C; assay type: cell-based, Candida albicans; settings: Candida albicans
Summary of the method: as §1

[8] = system: C. albicans ATCC MYA-1003(R); assay: MIC, broth dilution, strain G; assay type: cell-based, Candida albicans; settings: Candida albicans
Summary of the method: as §1

[9] = Mammalian cytotoxicity, resazurin assay, HEK293; assay type: cell-based; settings: human, HEK293 cells
[10] = system: C. albicans ATCC 10231 (strain A); assay: ROS induction assay; assay type: cell-based, Candida albicans; settings: 1× and 2× MIC, 1-h treatment; H2O2 1 mM
Summary of the method: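 C. albicans ATCC 10231 cells were incubated 1 h at 37 °C with test compound at 1× or 2× MIC, with no drug (negative control), or with 1 mM H₂O₂ (positive control). DCFH-DA (40 µg/mL) was then added. ROS were detected and imaged by fluorescence microscopy.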

[11] = system: Candida albicans ATCC 10231; assay: MIC, broth dilution, strain A; assay type: cell-based; settings: Candida albicans
Summary of the method: as §1

[12] = system: murine red blood cells (mRBCs); settings: data previously presented; cited from earlier work
[13] = system: Aspergillus nidulans ATCC 38163; assay: MIC, broth dilution, strain L; assay type: cell-based; settings: Aspergillus nidulans
[14] = read-out: MIC (MIC-0) in µM (parentheses)

With `O=c1c2ccccc2[se]n1-c1ccccc1` [Compound 1, ebselen] as the molecule, how does the MIC ([1]; read-out: MIC (MIC-0)) read?
Its MIC is 6.25 µg/mL.

What about the MIC [1, 14] of the same molecule?
Its MIC is 22.8 µM.

What about the “time of complete fungal cell death” value ([2]; 1× MIC (12.5 µg/mL)) of the same molecule?
The value was 6 h.

What about the time-kill effect ([2]; 1× MIC (1 12.5, 2a 12.5, 3a 0.39, AmB 3.9 µg/mL)) of the same molecule?
Its time-kill effect is “fungicidal”.

What about the “time from which completely fungicidal” value ([2]; 2× MIC) of the same molecule?
The value was 3 h.

What about the time-kill effect ([2]; 2× MIC (1 25, 2a 25, 3a 0.78, AmB 7.8 µg/mL)) of the same molecule?
Its time-kill effect is “completely fungicidal”.

What about the fungicidal concentration ([2]; time-kill curves) of the same molecule?
Its fungicidal concentration is 12.5 µg/mL and 45.6 µM.

And the MIC (C. albicans ATCC 64124; ATCC64124, read-out: MIC (MIC-0))?
Its MIC is 12.5 µg/mL.

What about the MIC (C. albicans ATCC 64124; ATCC64124, read-out: MIC (MIC-0) in µM (parentheses)) of the same molecule?
The MIC was 45.6 µM.

What about the MIC ([3]; ATCC90819, read-out: MIC (MIC-0)) of the same molecule?
The MIC was 1.56 µg/mL.

And the MIC ([3]; ATCC90819, read-out: MIC (MIC-0) in µM (parentheses))?
The MIC was 5.69 µM.

What about the MIC ([4]; read-out: MIC (MIC-0)) of the same molecule?
Its MIC is over 12.5 µg/mL.

What about the MIC [4, 14] of the same molecule?
The MIC was over 45.6 µM.

What about the MIC ([5]; read-out: MIC (MIC-0)) of the same molecule?
The MIC was 1.56 µg/mL.

And the MIC [5, 14]?
Its MIC is 5.69 µM.

And the MIC ([6]; read-out: MIC (MIC-0))?
The MIC was 3.13 µg/mL.

What about the MIC [6, 14] of the same molecule?
The MIC was 11.4 µM.

And the MIC ([7]; read-out: MIC (MIC-0))?
Its MIC is 12.5 µg/mL.

And the MIC [7, 14]?
Its MIC is 45.6 µM.

And the MIC ([8]; read-out: MIC (MIC-0))?
The MIC was 12.5 µg/mL.

What about the MIC [8, 14] of the same molecule?
Its MIC is 45.6 µM.

And the IC50 [9]?
Its IC50 is > 10 µg/mL and > 36.5 µM.

And the “ROS induction (DCFH-DA fluorescence)” value [10]?
Its value is “highly fluorescent”.

What about the MIC ([11]; ATCC10231, read-out: MIC (MIC-0)) of the same molecule?
Its MIC is 12.5 µg/mL.

What about the MIC ([11]; ATCC10231, read-out: MIC (MIC-0) in µM (parentheses)) of the same molecule?
Its MIC is 45.6 µM.

What about the “concentration until which no significant hemolytic activity was shown” value [12] of the same molecule?
The value was 15.6 µg/mL and 56.9 µM.

What about the MIC ([13]; ATCC38163, read-out: MIC (MIC-0)) of the same molecule?
Its MIC is 1.56 µg/mL.

What about the MIC ([13]; ATCC38163, read-out: MIC (MIC-0) in µM (parentheses)) of the same molecule?
The MIC was 5.69 µM.
